# Screening results (PubChem)
# A selection: hits, their analogues and other compounds. The true share with any hit is near 2.9%.
# 5HT1a antag = 5-HT1a (human) receptor antagonism. P08908. CHO 5-HT1a Ga15 NFAT-bla reporter, antagonist mode. inhibition, % at 10 µM. 62,000 compounds, 0.68% hits;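 active = inhibition above the mean of all tested compounds plus 3 SD, cut at about 43% in these data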;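 note: receptor stimulated by 5-CT agonist at 100 nM near EC80; beta-lactamase reporter measured by ratiometric fluorescence of a cleavable substrate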
# S1P1 ag pot = activates or potentiates agonism at human S1P1 receptor; activation, % at 9.5 µM; S1P1 CRE-bla cells, forskolin, beta-lactamase FRET, potentiator mode; S1P1 agonist co-added at EC20, 2 nM; 100% = saturating reference agonist, 0% = basal; AID 449; P21453; 56,000 compounds, 0.57% hits;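 active = activation above a cutoff set at the mean activation of all tested compounds plus 3 SD, cut at about 54% in these data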;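 note: forskolin at 4 µM as EC80 and the EC20 agonist is SEW2871; 100% = SEW2871 at its EC100 plus forskolin at EC80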
# 5HT1E ag = activates the human 5-HT1E serotonin receptor | CHO 5-HT1E Ga15 NFAT-bla reporter, FRET; 0% DMSO wells, 100% control agonist wells | activation, % at 6 µM | 65,000 compounds, 0.69% hits;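 active = activation above a set limit, the screen-wide mean activation plus 3 SD, cut at about 8.5% in these data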;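 note: 100% = positive control agonist at 1 µM giving full maximal response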
# Target sequence (P28566 whole entry, looked up): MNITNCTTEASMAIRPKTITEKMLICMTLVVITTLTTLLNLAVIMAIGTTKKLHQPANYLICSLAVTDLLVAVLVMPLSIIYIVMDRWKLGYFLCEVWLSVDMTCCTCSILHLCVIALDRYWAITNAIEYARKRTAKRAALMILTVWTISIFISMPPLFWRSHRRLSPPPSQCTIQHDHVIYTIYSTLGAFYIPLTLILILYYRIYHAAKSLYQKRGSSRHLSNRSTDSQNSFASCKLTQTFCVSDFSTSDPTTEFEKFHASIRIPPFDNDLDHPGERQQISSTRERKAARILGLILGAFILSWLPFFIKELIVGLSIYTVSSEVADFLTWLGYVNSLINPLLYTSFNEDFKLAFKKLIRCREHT
# 5HT1E antag = 5-HT1E (human) receptor antagonism. 65,000 compounds, 0.99% hits. AID 571. CHO 5-HT1E Ga15 NFAT-bla reporter, FRET, antagonist. P28566. inhibition, % at 6 µM;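 active = inhibition above a set limit, the mean inhibition across every tested compound plus 3 SD, cut at about 29% in these data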;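 note: signal is the 460 over 535 nm emission ratio of beta-lactamase substrate; 0% = agonist plus DMSO wells and 100% = wells without agonist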
# S1P3 ag = agonists of human S1P3 receptor | Q99500 | S1P3 NFAT-BLA reporter cells, agonism, FRET ratio; relative to 1 µM S1P, basal subtracted | activation, % at 4.5 µM | 60,000 compounds, 0.1% hits | AID 373;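 active = activation above the screen-wide mean plus 3 SD, cut at about 4.5% in these data, passing the limit was not always enough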
#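 Material: Human S1P3 NFAT-BLA reporter CHO cells | Incubation: Overnight plating, 4 h compound 37 °C, 2 h substrate RT | Signal: FRET β-lactamase substrate fluorescence, excitation 405 nm, 460/535 nm emission ratio, background-subtracted | Compound: 4.5 µM final, single dose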
# 5HT1a ag = activates the human 5-HT1a serotonin receptor; P08908; CHO 5-HT1a Ga15 NFAT-bla reporter, FRET ratio; 0% basal, 100% maximal reference agonist; activation, % at 10 µM; 65,000 compounds, 0.56% hits;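 active = activation above the screen-wide mean activation plus 3 SD, cut at about 19% in these data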;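 note: 0% = DMSO wells and 100% = 5-CT at EC100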
# * hit, by the source's call; / = not tested or not shown.
SMILES,5HT1a antag,S1P1 ag pot,5HT1E ag,5HT1E antag,S1P3 ag,5HT1a ag
CC(=O)n1cc(C2C(=O)CCCC2=O)c2ccccc21,14,-9,0,-3,0,-7
COc1ccc2nc(SCC(N)=O)[nH]c2c1,-4,-16,-1,-5,-1,-2
Cc1cc(C(F)(F)F)nc(Nc2nc(C)c3ccccc3n2)n1,-5,-11,-1,0,-1,-2
O=C(COC(=O)CCC1CCCC1)Nc1ccc(Cl)cn1,-11,9,59*,1,-1,-6
OC(CNCc1ccco1)COc1ccccc1 (stereo not given),10,-19,-1,-10,-1,-3
O=C(Cc1c[nH]c2ccccc12)NCc1ccc2c(c1)OCO2,30,29,0,0,0,-1
O=C(O)c1ccccc1C(=O)N1CC=C(c2ccccc2)CC1,1,-4,12*,-5,0,7
Cc1nn2c3c(cnc2c1-c1ccccc1)C(=O)CC(C)C3 (stereo not given),5,/,-1,12,-1,-2
O=C(c1cnc2sccn2c1=O)N(Cc1ccccc1)c1ccccn1,-6,7,0,-6,0,27*
CCOC(=O)c1c(-c2ccc(C)o2)csc1NC(=O)COC(=O)c1cccs1,50*,6,1,1,1,2
CCOC(=O)c1[nH]c2ccccc2c1NC(=O)CC,13,2,0,11,-2,0
Cc1ccc(C)c(-c2nnc(OCC(=O)Nc3cc(C)on3)c3ccccc23)c1,22,-15,0,5,1,-2
O=C(c1cc2ccccc2oc1=O)N(Cc1ccco1)CC1CCCO1 (stereo not given),4,-8,1,10,-2,-3
O=C(NCc1ccccc1)NC1(C(=O)N2CCCC2)CCCCC1,6,11,89*,2,-1,-1
Cn1ncc(N)c1C(=O)Nc1cccc(C(F)(F)F)c1,-8,5,-1,2,0,45*
N#Cc1c(-c2cccs2)cc(-c2ccccn2)nc1N,5,-52,2,43*,0,6
Cc1onc(-c2c(Cl)cccc2Cl)c1C(=O)N1CCc2ccccc21,-11,-12,0,11,7.4*,-4
COc1ccccc1-c1nnc2n1N=C(c1ccc(O)c(O)c1)CS2,/,0,-1,66*,-5,0
COc1cc2c(cc1OC)-c1cc(NC3CCCCCC3)nc(=O)n1CC2,13,-55,1,49*,1,1
O=C(NCc1ccccc1)N1CCN(c2ccc(Cl)c(Cl)c2)CC1,19,100*,1,19,-1,0
CCOc1ccc(NC(=O)N(CCN(C)C)C(C)c2ccncc2)cc1 (stereo not given),7,1,1,-4,-1,-3
CCOC(=O)c1c(C)[nH]c(C(=O)C(C)OC(=O)c2cccc(OCc3c(C)noc3C)c2)c1C (stereo not given),6,101*,1,11,-2,10
CCOC(=O)Cn1c(=O)oc2cc(S(=O)(=O)Nc3ccc(N(CC)CC)cc3C)ccc21,5,-1,0,12,0,1
COc1cc(CSc2nnnn2-c2ccc(C)cc2)cc(OC)c1OC,22,102*,0,12,-2,-1
Cc1nc2sc(-c3ccccc3)cc2c(=O)n1-n1cccc1,2,60*,1,-5,1,2
SMILES,5HT1a antag,S1P1 ag pot,5HT1E ag,5HT1E antag,S1P3 ag,5HT1a ag
O=C(OC(C(=O)NCc1cccs1)c1ccccc1Cl)c1ccco1 (stereo not given),8,9,-1,0,0,-1
Brc1ccc(C2=Nn3c(nnc3-c3cccnc3)SC2)s1,-15,6,0,2,0,-2
CSc1nnc(-c2cc3ccccc3cc2O)n1C,8,/,0,15,/,-1
Cc1cc(C)n(-c2nc(NCC3CCCO3)c3c4c(sc3n2)COC(C)(C)C4)n1 (stereo not given),-2,-74,0,2,3,-1
CCc1nnc(NC(=O)CCN2C(=O)c3ccccc3C2=O)s1,4,-27,16*,-6,-1,3
CC(C)c1nnc(NC(=O)Cn2nc(-c3ccc4c(c3)OCCO4)ccc2=O)s1,-1,8,14*,0,1,-2
O=C(Cn1cccc1)NCc1cccs1,6,-13,-1,0,0,-2
CCCN=Cc1sc2ccc(OCC)cc2c1O,26,-5,35*,9,-2,-3
CC1=C(C(=O)OCc2ccc3c(c2)OCO3)C(c2ccccc2)NC(=O)N1 (stereo not given),18,88*,0,16,-1,2
Cc1cc(NC(=O)CSc2nc(-c3cccs3)cc(C(F)(F)F)n2)no1,21,4,0,59*,0,-2
CCOC(=O)CN(C(=O)CSc1nnc(-c2ccc(OC)c(OC)c2)o1)c1ccc(F)cc1,-2,-12,0,18,-1,22*
O=S(=O)(NCCSc1nnc(-c2ccco2)n1-c1ccccc1)c1ccccc1,5,/,1,7,-1,1
COCCOC(=O)c1c(C)nc(SCC(=O)Nc2ccc(OC)cc2)c(C#N)c1-c1ccco1,/,3,0,34*,-1,5
Clc1ccc(CSc2nnc(-c3ccncc3)o2)cc1,5,97*,0,5,3,1
CCn1c(SCC(=O)Nc2nc3ccc(C)cc3s2)nc2c(c1=O)SC(C)C2 (stereo not given),-16,55*,0,8,-1,1
CCOC(=O)C1CCN(C(=O)COc2ccc(S(=O)(=O)NC(C)C)cc2Cl)CC1,-7,-7,0,1,1,48*
c1ccc(Cn2c(-c3ccco3)nc3nc4ccccc4nc32)cc1,-18,-2,3,1,2,5
COc1ccc(-c2cc(C(F)F)nc(-n3nc(C)cc3C)n2)cc1,-12,26,0,-2,-1,83*
CCSc1nnc(NC(=O)c2cccc(OCc3c(C)noc3C)c2)s1,-2,/,-1,-3,/,-1
CCN(CC)CCN1C(=O)C(=O)/C(=C(/O)c2cccc(OC)c2)C1c1ccccn1 (stereo not given),14,0,-1,-4,0,-2
Cc1cc(C)c(S(=O)(=O)N(C)CC(N)=O)c(C)c1,0,/,-1,1,0,1
Cc1occc1C(=O)N1CCN(c2ccc(Cl)c(Cl)c2)CC1,9,69*,1,5,-1,2
